Test system: Fibroblast
Experiment: Multiplex assay against human fibroblast
Format: toxicity, cell-based
Procedure, shortened: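 At seeding, live cells were stained with Hoechst33342, BioTracker Green Microtubule Cytoskeleton Dye, MitoTracker Red and Annexin V Alexa Fluor 680. After compound addition they were imaged on a CQ1 microscope at 37°C and 5% CO2, and CellPathfinder machine-learning gating sorted them into Hoechst high-intensity objects or normal cells, with normal cells further split into healthy, pyknosed or fragmented nuclei and pyknosed cells into mitotic or apoptotic. Tubulin, mitochondrial-mass and membrane-permeability phenotypes are given as per cents of cells with healthy nuclei.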

[1] = 12 h, 0 µM, compound concentration 0 uM, replicate 1
[2] = 12 h, 0 µM, compound concentration 0 uM, replicate 2
[3] = 12 h, 1 µM, compound concentration 1 uM, replicate 1
[4] = 12 h, 1 µM, compound concentration 1 uM, replicate 2
[5] = 24 h, 0 µM, compound concentration 0 uM, replicate 1
[6] = 24 h, 0 µM, compound concentration 0 uM, replicate 2
[7] = 24 h, 1 µM, compound concentration 1 uM, replicate 1
[8] = 24 h, 1 µM, compound concentration 1 uM, replicate 2
[9] = 12 h, 10 µM, compound concentration 10 uM, replicate 1
[10] = 12 h, 10 µM, compound concentration 10 uM, replicate 2
[11] = 24 h, 10 µM, compound concentration 10 uM, replicate 1
[12] = 24 h, 10 µM, compound concentration 10 uM, replicate 2
[13] = 48 h, 1 µM, compound concentration 1 uM, replicate 1
[14] = 48 h, 1 µM, compound concentration 1 uM, replicate 2
[15] = 48 h, 10 µM, compound concentration 10 uM, replicate 1
[16] = 48 h, 10 µM, compound concentration 10 uM, replicate 2

## CCNc1cc(N[C@H]2CC[C@H](O)CC2)nc(Nc2ccc3c(ccn3Cc3ccccc3)c2)n1
[1]
  Population Apoptotic (%): 55%
  Population Fragmented Nuclei (%): 24%
  Population Healthy Nuclei (%): 52%
  Population Hoechst High Intensity Objects (%): 26%
  Population Membrane Permeable-Phenotype (%): 0%
  Population Mitotic Cells (%): 44%
  Population Normal (%): 73%
  Population Pyknosed Nuclei (%): 22%
  Population Tubulin-Different-Phenotype (%): 38%
  Total Cell Count: 280
[2]
  Population Apoptotic (%): 60%
  Population Fragmented Nuclei (%): 40%
  Population Healthy Nuclei (%): 48%
  Population Hoechst High Intensity Objects (%): 47%
  Population Membrane Permeable-Phenotype (%): 4%
  Population Mitochondria Different-Phenotype (%): 41%
  Population Mitotic Cells (%): 40%
  Population Normal (%): 52%
  Population Pyknosed Nuclei (%): 10%
  Population Tubulin-Different-Phenotype (%): 41%
  Total Cell Count: 94
[3]
  Population Apoptotic (%): 76%
  Population Fragmented Nuclei (%): 45%
  Population Healthy Nuclei (%): 47%
  Population Hoechst High Intensity Objects (%): 20%
  Population Membrane Permeable-Phenotype (%): 2%
  Population Mitochondria Different-Phenotype (%): 11%
  Population Mitotic Cells (%): 23%
  Population Normal (%): 79%
  Population Pyknosed Nuclei (%): 7%
  Population Tubulin-Different-Phenotype (%): 12%
  Total Cell Count: 286
[4]
  Population Apoptotic (%): 66%
  Population Fragmented Nuclei (%): 67%
  Population Healthy Nuclei (%): 29%
  Population Hoechst High Intensity Objects (%): 50%
  Population Membrane Permeable-Phenotype (%): 8%
  Population Mitochondria Different-Phenotype (%): 17%
  Population Mitotic Cells (%): 33%
  Population Normal (%): 49%
  Population Pyknosed Nuclei (%): 3%
  Population Tubulin-Different-Phenotype (%): 34%
  Total Cell Count: 160
[5]
  Population Apoptotic (%): 71%
  Population Fragmented Nuclei (%): 21%
  Population Healthy Nuclei (%): 45%
  Population Hoechst High Intensity Objects (%): 38%
  Population Mitochondria Different-Phenotype (%): 65%
  Population Mitotic Cells (%): 28%
  Population Normal (%): 61%
  Population Pyknosed Nuclei (%): 32%
  Population Tubulin-Different-Phenotype (%): 50%
  Total Cell Count: 257
[6]
  Population Apoptotic (%): 90%
  Population Fragmented Nuclei (%): 60%
  Population Healthy Nuclei (%): 21%
  Population Hoechst High Intensity Objects (%): 40%
  Population Membrane Permeable-Phenotype (%): 0%
  Population Mitochondria Different-Phenotype (%): 83%
  Population Mitotic Cells (%): 10%
  Population Normal (%): 59%
  Population Pyknosed Nuclei (%): 18%
  Population Tubulin-Different-Phenotype (%): 33%
  Total Cell Count: 92
[7]
  Population Apoptotic (%): 76%
  Population Fragmented Nuclei (%): 45%
  Population Healthy Nuclei (%): 44%
  Population Hoechst High Intensity Objects (%): 21%
  Population Membrane Permeable-Phenotype (%): 0%
  Population Mitochondria Different-Phenotype (%): 10%
  Population Mitotic Cells (%): 24%
  Population Normal (%): 78%
  Population Pyknosed Nuclei (%): 10%
  Population Tubulin-Different-Phenotype (%): 10%
  Total Cell Count: 313
[8]
  Population Apoptotic (%): 100%
  Population Fragmented Nuclei (%): 58%
  Population Healthy Nuclei (%): 40%
  Population Hoechst High Intensity Objects (%): 53%
  Population Membrane Permeable-Phenotype (%): 3%
  Population Mitochondria Different-Phenotype (%): 50%
  Population Mitotic Cells (%): 0%
  Population Normal (%): 46%
  Population Pyknosed Nuclei (%): 1%
  Population Tubulin-Different-Phenotype (%): 53%
  Total Cell Count: 152

## O=C(Nc1ccc(-c2ccnc(Nc3ccc(N4CCOCC4)cc3)n2)cc1)[C@@H]1CCCN1
[3]
  Population Apoptotic (%): 58%
  Population Fragmented Nuclei (%): 25%
  Population Healthy Nuclei (%): 41%
  Population Hoechst High Intensity Objects (%): 13%
  Population Membrane Permeable-Phenotype (%): 36%
  Population Mitochondria Different-Phenotype (%): 11%
  Population Mitotic Cells (%): 41%
  Population Normal (%): 87%
  Population Pyknosed Nuclei (%): 33%
  Population Tubulin-Different-Phenotype (%): 47%
  Total Cell Count: 100
[4]
  Population Apoptotic (%): 33%
  Population Fragmented Nuclei (%): 13%
  Population Healthy Nuclei (%): 76%
  Population Hoechst High Intensity Objects (%): 7%
  Population Membrane Permeable-Phenotype (%): 4%
  Population Mitochondria Different-Phenotype (%): 10%
  Population Mitotic Cells (%): 66%
  Population Normal (%): 92%
  Population Pyknosed Nuclei (%): 10%
  Population Tubulin-Different-Phenotype (%): 10%
  Total Cell Count: 65
[9]
  Population Apoptotic (%): 39%
  Population Fragmented Nuclei (%): 35%
  Population Healthy Nuclei (%): 30%
  Population Hoechst High Intensity Objects (%): 13%
  Population Membrane Permeable-Phenotype (%): 28%
  Population Mitochondria Different-Phenotype (%): 25%
  Population Mitotic Cells (%): 60%
  Population Normal (%): 86%
  Population Pyknosed Nuclei (%): 33%
  Population Tubulin-Different-Phenotype (%): 74%
  Total Cell Count: 146
[10]
  Population Apoptotic (%): 77%
  Population Fragmented Nuclei (%): 7%
  Population Healthy Nuclei (%): 77%
  Population Hoechst High Intensity Objects (%): 5%
  Population Membrane Permeable-Phenotype (%): 8%
  Population Mitochondria Different-Phenotype (%): 28%
  Population Mitotic Cells (%): 22%
  Population Normal (%): 94%
  Population Pyknosed Nuclei (%): 14%
  Population Tubulin-Different-Phenotype (%): 44%
  Total Cell Count: 65
[7]
  Population Apoptotic (%): 52%
  Population Fragmented Nuclei (%): 24%
  Population Healthy Nuclei (%): 52%
  Population Hoechst High Intensity Objects (%): 9%
  Population Membrane Permeable-Phenotype (%): 22%
  Population Mitochondria Different-Phenotype (%): 6%
  Population Mitotic Cells (%): 47%
  Population Normal (%): 91%
  Population Pyknosed Nuclei (%): 23%
  Population Tubulin-Different-Phenotype (%): 35%
  Total Cell Count: 100
[8]
  Population Apoptotic (%): 60%
  Population Fragmented Nuclei (%): 7%
  Population Healthy Nuclei (%): 85%
  Population Hoechst High Intensity Objects (%): 6%
  Population Membrane Permeable-Phenotype (%): 3%
  Population Mitochondria Different-Phenotype (%): 19%
  Population Mitotic Cells (%): 40%
  Population Normal (%): 93%
  Population Pyknosed Nuclei (%): 7%
  Population Tubulin-Different-Phenotype (%): 10%
  Total Cell Count: 63
[11]
  Population Apoptotic (%): 57%
  Population Fragmented Nuclei (%): 37%
  Population Healthy Nuclei (%): 48%
  Population Hoechst High Intensity Objects (%): 12%
  Population Membrane Permeable-Phenotype (%): 16%
  Population Mitochondria Different-Phenotype (%): 21%
  Population Mitotic Cells (%): 42%
  Population Normal (%): 87%
  Population Pyknosed Nuclei (%): 13%
  Population Tubulin-Different-Phenotype (%): 74%
  Total Cell Count: 156
[12]
  Population Apoptotic (%): 58%
  Population Fragmented Nuclei (%): 18%
  Population Healthy Nuclei (%): 64%
  Population Hoechst High Intensity Objects (%): 1%
  Population Membrane Permeable-Phenotype (%): 13%
  Population Mitochondria Different-Phenotype (%): 17%
  Population Mitotic Cells (%): 41%
  Population Normal (%): 98%
  Population Pyknosed Nuclei (%): 17%
  Population Tubulin-Different-Phenotype (%): 22%
  Total Cell Count: 72
[13]
  Population Apoptotic (%): 60%
  Population Fragmented Nuclei (%): 29%
  Population Healthy Nuclei (%): 60%
  Population Hoechst High Intensity Objects (%): 9%
  Population Membrane Permeable-Phenotype (%): 26%
  Population Mitochondria Different-Phenotype (%): 4%
  Population Mitotic Cells (%): 40%
  Population Normal (%): 90%
  Population Pyknosed Nuclei (%): 9%
  Population Tubulin-Different-Phenotype (%): 27%
  Total Cell Count: 111
[14]
  Population Apoptotic (%): 50%
  Population Fragmented Nuclei (%): 18%
  Population Healthy Nuclei (%): 76%
  Population Membrane Permeable-Phenotype (%): 18%
  Population Mitotic Cells (%): 50%
  Population Pyknosed Nuclei (%): 4%
  Population Tubulin-Different-Phenotype (%): 30%
  Total Cell Count: 101
[15]
  Population Apoptotic (%): 83%
  Population Fragmented Nuclei (%): 44%
  Population Healthy Nuclei (%): 50%
  Population Hoechst High Intensity Objects (%): 22%
  Population Membrane Permeable-Phenotype (%): 15%
  Population Mitochondria Different-Phenotype (%): 2%
  Population Mitotic Cells (%): 16%
  Population Normal (%): 77%
  Population Pyknosed Nuclei (%): 4%
  Population Tubulin-Different-Phenotype (%): 61%
  Total Cell Count: 179
[16]
  Population Apoptotic (%): 33%
  Population Fragmented Nuclei (%): 32%
  Population Healthy Nuclei (%): 64%
  Population Hoechst High Intensity Objects (%): 6%
  Population Membrane Permeable-Phenotype (%): 20%
  Population Mitochondria Different-Phenotype (%): 3%
  Population Mitotic Cells (%): 66%
  Population Normal (%): 93%
  Population Pyknosed Nuclei (%): 3%
  Population Tubulin-Different-Phenotype (%): 53%
  Total Cell Count: 99

Reference: ChEMBL document CHEMBL4689842, “EUbOPEN Chemogenomics Library wave 1” (2021)
